Experimental data from ChEMBL document CHEMBL3102784, “Salicylanilide diethyl phosphates: synthesis, antimicrobial activity and cytotoxicity” (Bioorg Med Chem, 2014).
≈ marks a conversion by molar mass, not a printed value. Calls of active or inactive are those of the source. The rule behind the calls is not given here.

Assays:
[1] = test system: Mycobacterium tuberculosis; experiment: Antimycobacterial activity against Mycobacterium tuberculosis H37Rv My 331/88 after 21 days; assay type: functional; settings: H37Rv My 331/88, 504 h
Method in brief: (§1)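 Micromethod MIC in Šula's semisynthetic medium at 37 °C. Compounds added in DMSO at 1000 down to 0.032 µmol/L. Isoniazid standard in sterile water at 0.5–250 µmol/L. Inocula: H37Rv 10^3, M. avium 10^5, M. kansasii 10^4. Read at 14 and 21 d, plus 7 d for M. kansasii.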

Mycobacterium kansasii [2] = experiment: Antimycobacterial activity against Mycobacterium kansasii 6509/96 after 21 days; assay type: functional; settings: 6509/96, 504 h; method in brief: as §1
Mycobacterium kansasii [3] = experiment: Antimycobacterial activity against Mycobacterium kansasii 6509/96 after 14 days; assay type: functional; settings: 6509/96, 336 h; method in brief: as §1
Staphylococcus aureus [4] = experiment: Antibacterial activity against Staphylococcus aureus CCM 4516/08 after 24 hrs by broth microdilution method; assay type: functional; settings: CCM 4516/08, 24 h
Method in brief: (§2)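 Broth microdilution in Mueller–Hinton broth, compounds dissolved in DMSO, tested over a dilution series from 500 downward. MIC taken as ≥95% growth reduction (IC95) versus drug-free control. Benzylpenicillin comparator. Readings at 24 and 48 h.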

[5] = test system: Staphylococcus epidermidis; experiment: Antibacterial activity against Staphylococcus epidermidis H 6966/08 after 48 hrs by broth microdilution method; assay type: functional; settings: H 6966/08, 48 h; method in brief: as §2
Aspergillus fumigatus [6] = experiment: Antifungal activity against Aspergillus fumigatus 231 after 24 hrs by broth microdilution method; assay type: functional; settings: Aspergillus fumigatus, 231, 24 h
Method in brief: (§3)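 Broth microdilution in RPMI 1640 with glutamine, fluconazole as reference. For yeasts, MIC is ≥80% growth reduction (IC80) versus control. For filamentous fungi, the value is expressed as IC50. Readings at 24 and 48 h.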

Staphylococcus aureus [7] = experiment: Antibacterial activity against methicillin-resistant Staphylococcus aureus H 5996/08 after 24 hrs by broth microdilution method; assay type: functional; settings: H 5996/08, 24 h; method in brief: as §2
Pichia kudriavzevii [8] = experiment: Antifungal activity against Candida krusei E28 after 48 hrs by broth microdilution method; assay type: functional; settings: E28, 48 h; method in brief: as §3
Lichtheimia corymbifera [9] = experiment: Antifungal activity against Absidia corymbifera 272 after 48 hrs by broth microdilution method; assay type: functional; settings: Lichtheimia corymbifera, 272, 48 h; method in brief: as §3
Candida tropicalis = experiment: Antifungal activity against Candida tropicalis 156 at 500 micromol/L after 24 to 48 hrs by broth microdilution method; assay type: functional, organism-based; method in brief: as §3
HepG2 = experiment: Cytotoxicity against human HepG2 cells after 24 hrs by CellTiter assay; assay type: cell-based; settings: HepG2, 24 h
Method in brief: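 HepG2 cells (passage 27–33) in MEM with 10% FBS, L-glutamine and NEAA, seeded at 1×10^4 per well. Treated next day with compounds at 0.1–100 µM (or 0.1–25 µmol/L), triplicates, <1% DMSO, for 24 h at 37 °C, 5% CO2. MTS reagent added for 2 h, absorbance read at 490 nm. IC50 taken against untreated (100%) and 10% DMSO (0%) controls.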

Lichtheimia corymbifera [10] = experiment: Antifungal activity against Absidia corymbifera 272 after 24 hrs by broth microdilution method; assay type: functional; settings: Lichtheimia corymbifera, 272, 24 h; method in brief: as §3
Mycobacterium avium [11] = experiment: Antimycobacterial activity against isoniazid, rifampicin, ethambutol and ofloxacin-resistant Mycobacterium avium My 330/88 after 21 days; assay type: functional; settings: My 330/88, 504 h; method in brief: as §1
Aspergillus fumigatus [12] = experiment: Antifungal activity against Aspergillus fumigatus 231 after 48 hrs by broth microdilution method; assay type: functional; settings: Aspergillus fumigatus, 231, 48 h; method in brief: as §3
Nakaseomyces glabratus = experiment: Antifungal activity against Candida glabrata 20/I at 500 micromol/L after 24 to 48 hrs by broth microdilution method; assay type: functional, organism-based; method in brief: as §3
Mycobacterium kansasii [13] = experiment: Antimycobacterial activity against Mycobacterium kansasii 6509/96 after 7 days; assay type: functional; settings: 6509/96, 168 h; method in brief: as §1
Trichosporon asahii [14] = experiment: Antifungal activity against Trichosporon asahii 1188 after 48 hrs by broth microdilution method; assay type: functional; settings: Trichosporon asahii, 1188, 48 h; method in brief: as §3
[15] = test system: Mycobacterium tuberculosis; experiment: Antimycobacterial activity against Mycobacterium tuberculosis H37Rv My 331/88 after 14 days; assay type: functional; settings: H37Rv My 331/88, 336 h; method in brief: as §1
Pichia kudriavzevii [16] = experiment: Antifungal activity against Candida krusei E28 after 24 hrs by broth microdilution method; assay type: functional; settings: E28, 24 h; method in brief: as §3
Staphylococcus aureus [17] = experiment: Antibacterial activity against Staphylococcus aureus CCM 4516/08 after 48 hrs by broth microdilution method; assay type: functional; settings: CCM 4516/08, 48 h; method in brief: as §2
Klebsiella pneumoniae [18] = experiment: Antibacterial activity against Klebsiella pneumoniae D 11750/08 at 500 micromol/L after 24 to 48 hrs by broth microdilution method; assay type: functional, organism-based; method in brief: as §2
Pseudomonas aeruginosa = experiment: Antibacterial activity against Pseudomonas aeruginosa CCM 1961 at 500 micromol/L after 24 to 48 hrs by broth microdilution method; assay type: functional, organism-based; method in brief: as §2
Mycobacterium kansasii [19] = experiment: Antimycobacterial activity against Mycobacterium kansasii My 235/80 after 21 days; assay type: functional; settings: My 235/80, 504 h; method in brief: as §1
Candida albicans [20] = experiment: Antifungal activity against Candida albicans ATCC 44859 after 24 hrs by broth microdilution method; assay type: functional; settings: ATCC 44859, 24 h; method in brief: as §3
[21] = test system: Trichophyton mentagrophytes; experiment: Antifungal activity against Trichophyton mentagrophytes 445 after 72 hrs by broth microdilution method; assay type: functional; settings: Trichophyton mentagrophytes, 445, 72 h
Method in brief: (§4)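 Filamentous dermatophyte tested by broth microdilution in RPMI 1640 with glutamine, fluconazole as reference. Value expressed as IC50 relative to growth control. Read at 72 and 120 h.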

Enterococcus sp. = experiment: Antibacterial activity against Enterococcus sp. J 14365/08 at 500 micromol/L after 24 to 48 hrs by broth microdilution method; assay type: functional, organism-based; method in brief: as §2
[22] = test system: Trichophyton mentagrophytes; experiment: Antifungal activity against Trichophyton mentagrophytes 445 after 120 hrs by broth microdilution method; assay type: functional; settings: Trichophyton mentagrophytes, 445, 120 h; method in brief: as §4
Mycobacterium avium [23] = experiment: Antimycobacterial activity against isoniazid, rifampicin, ethambutol and ofloxacin-resistant Mycobacterium avium My 330/88 after 14 days; assay type: functional; settings: My 330/88, 336 h; method in brief: as §1
Mycobacterium kansasii [24] = experiment: Antimycobacterial activity against Mycobacterium kansasii My 235/80 after 7 days; assay type: functional; settings: My 235/80, 168 h; method in brief: as §1
Candida albicans [25] = experiment: Antifungal activity against Candida albicans ATCC 44859 after 48 hrs by broth microdilution method; assay type: functional; settings: ATCC 44859, 48 h; method in brief: as §3
Klebsiella pneumoniae [26] = experiment: Antibacterial activity against ESBL-positive Klebsiella pneumoniae J 14368/08 at 500 micromol/L after 24 to 48 hrs by broth microdilution method; assay type: functional, organism-based; method in brief: as §2
Trichosporon asahii [27] = experiment: Antifungal activity against Trichosporon asahii 1188 after 24 hrs by broth microdilution method; assay type: functional; settings: Trichosporon asahii, 1188, 24 h; method in brief: as §3
Escherichia coli = experiment: Antibacterial activity against Escherichia coli CCM 4517 at 500 micromol/L after 24 to 48 hrs by broth microdilution method; assay type: functional, organism-based; method in brief: as §2
[28] = test system: Staphylococcus epidermidis; experiment: Antibacterial activity against Staphylococcus epidermidis H 6966/08 after 24 hrs by broth microdilution method; assay type: functional; settings: H 6966/08, 24 h; method in brief: as §2
Mycobacterium kansasii [29] = experiment: Antimycobacterial activity against Mycobacterium kansasii My 235/80 after 14 days; assay type: functional; settings: My 235/80, 336 h; method in brief: as §1
Staphylococcus aureus [30] = experiment: Antibacterial activity against methicillin-resistant Staphylococcus aureus H 5996/08 after 48 hrs by broth microdilution method; assay type: functional; settings: H 5996/08, 48 h; method in brief: as §2

| Structure (SMILES) | MIC [1] [µM] | MIC (Mycobacterium kansasii [2]) [µM] | MIC (Mycobacterium kansasii [3]) [µM] | MIC95 (Staphylococcus aureus [4]) [µM] | MIC95 [5] [µM] | MIC50 (Aspergillus fumigatus [6]) [µM] | MIC95 (Staphylococcus aureus [7]) [µM] | MIC80 (Pichia kudriavzevii [8]) [µM] | MIC50 (Lichtheimia corymbifera [9]) [µM] | Activity (Candida tropicalis) | IC50 (HepG2) [µM] | MIC50 (Lichtheimia corymbifera [10]) [µM] | MIC (Mycobacterium avium [11]) [µM] | MIC50 (Aspergillus fumigatus [12]) [µM] | Activity (Nakaseomyces glabratus) | MIC (Mycobacterium kansasii [13]) [µM] | MIC80 (Trichosporon asahii [14]) [µM] | MIC [15] [µM] | MIC80 (Pichia kudriavzevii [16]) [µM] | MIC95 (Staphylococcus aureus [17]) [µM] | also measured |
| --- | --- | --- | --- | --- | --- | --- | --- | --- | --- | --- | --- | --- | --- | --- | --- | --- | --- | --- | --- | --- | --- |
| CCOP(=O)(OCC)Oc1ccc(Br)cc1C(=O)Nc1ccc(Cl)c(Cl)c1 | 1 (≈ 0.497 µg/mL) | 4 (≈ 1.99 µg/mL) | 4 (≈ 1.99 µg/mL) | 500 (≈ 249 µg/mL) | > 500 | > 500 | 500 (≈ 249 µg/mL) | > 500 | > 500 | inactive | 2.04 | > 500 | 16 (≈ 7.95 µg/mL) | > 500 | inactive | 2 (≈ 0.994 µg/mL) | > 500 | 1 (≈ 0.497 µg/mL) | > 500 | > 500 | Activity (Klebsiella pneumoniae [18]): inactive; Activity (Pseudomonas aeruginosa): inactive; MIC (Mycobacterium kansasii [19]): 4 µM (≈ 1.99 µg/mL); MIC80 (Candida albicans [20]): > 500 µM; MIC50 [21]: > 500 µM; Activity (Enterococcus sp.): inactive; MIC50 [22]: > 500 µM; MIC (Mycobacterium avium [23]): 16 µM (≈ 7.95 µg/mL); MIC (Mycobacterium kansasii [24]): 2 µM (≈ 0.994 µg/mL); MIC80 (Candida albicans [25]): > 500 µM; Activity (Klebsiella pneumoniae [26]): inactive; MIC80 (Trichosporon asahii [27]): > 500 µM; Activity (Escherichia coli): inactive; MIC95 [28]: 500 µM (≈ 249 µg/mL); MIC (Mycobacterium kansasii [29]): 4 µM (≈ 1.99 µg/mL); MIC95 (Staphylococcus aureus [30]): > 500 µM |
| CCOP(=O)(OCC)Oc1ccc(Cl)cc1C(=O)Nc1cccc(C(F)(F)F)c1 | 2 (≈ 0.904 µg/mL) | 8 (≈ 3.61 µg/mL) | 8 (≈ 3.61 µg/mL) | > 500 | > 500 | > 500 | 500 (≈ 226 µg/mL) | > 500 | > 500 | inactive | 5.68 | > 500 | 16 (≈ 7.23 µg/mL) | > 500 | inactive | 8 (≈ 3.61 µg/mL) | > 500 | 2 (≈ 0.904 µg/mL) | > 500 | > 500 | Activity (Klebsiella pneumoniae [18]): inactive; Activity (Pseudomonas aeruginosa): inactive; MIC (Mycobacterium kansasii [19]): 8 µM (≈ 3.61 µg/mL); MIC80 (Candida albicans [20]): > 500 µM; MIC50 [21]: > 500 µM; Activity (Enterococcus sp.): inactive; MIC50 [22]: > 500 µM; MIC (Mycobacterium avium [23]): 16 µM (≈ 7.23 µg/mL); MIC (Mycobacterium kansasii [24]): 8 µM (≈ 3.61 µg/mL); MIC80 (Candida albicans [25]): > 500 µM; Activity (Klebsiella pneumoniae [26]): inactive; MIC80 (Trichosporon asahii [27]): > 500 µM; Activity (Escherichia coli): inactive; MIC95 [28]: 250 µM (≈ 113 µg/mL); MIC (Mycobacterium kansasii [29]): 8 µM (≈ 3.61 µg/mL); MIC95 (Staphylococcus aureus [30]): 500 µM (≈ 226 µg/mL) |
